{"source": "PubChem BioAssay AID492951", "about": "(Molecular Libraries Program, Specialized Chemistry Center, …, 2010)", "note": "Unmarked numbers belong to inactive results. Activity calls are given as the source filed them.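 How the source made its calls: active means inhibition above 10%; inactive means the rest.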", "data": [{"molecular_target": "Hexokinase-4 (Homo sapiens) (UniProt P35557)", "sequence (P35557 whole entry, looked up)": "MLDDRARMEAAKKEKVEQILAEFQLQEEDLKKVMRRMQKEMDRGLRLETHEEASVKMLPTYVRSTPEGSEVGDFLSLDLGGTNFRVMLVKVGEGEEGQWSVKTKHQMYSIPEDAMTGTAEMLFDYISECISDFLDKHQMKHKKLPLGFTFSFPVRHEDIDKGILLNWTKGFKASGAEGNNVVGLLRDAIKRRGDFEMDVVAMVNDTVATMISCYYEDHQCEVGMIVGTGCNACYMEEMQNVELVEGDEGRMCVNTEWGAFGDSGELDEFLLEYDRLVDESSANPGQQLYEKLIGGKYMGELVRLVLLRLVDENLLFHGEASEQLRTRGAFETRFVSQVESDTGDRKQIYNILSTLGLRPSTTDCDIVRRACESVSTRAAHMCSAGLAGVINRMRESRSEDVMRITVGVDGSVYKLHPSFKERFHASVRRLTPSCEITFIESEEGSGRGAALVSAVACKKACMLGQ", "assay": "hGlck enzyme activity off-target inhibitors – biochemical, recombinant hGlck, counter-screen for TbHK1 inhibitor project (AID 492951)", "details": "G6PDH-coupled NADH absorbance 340 nm, at 10 µM; hits give high values", "summary_of_the_method": "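Material: Recombinant human glucokinase, G6PDH-coupled | Medium: TEA buffer pH 7.9 with 3.3 mM MgCl2, 0.75 mM NAD+ | Also added: 20 mM glucose as reaction starter, plus 1 mM ATP | Compound dosing: One dose, 10 µM final | Schedule: 10 min preincubation at room temperature | Measured by: A340 of NADH | Repeats: Three replicates per compound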", "values": [{"smiles": "O=C(Nc1ccccc1)c1cc(F)ccc1S", "inhibition": "3.6%"}, {"smiles": "COc1ccc(C(=O)Nc2cc(OC)ccc2C(=O)O)cc1", "inhibition": "6.9%"}, {"smiles": "O=C1c2cc(Br)ccc2S(=O)N1c1ccccc1", "note": "(stereo not drawn)", "outcome": "inactive"}, {"smiles": "CCOC(=O)c1ccncc1NC(=O)c1ccc(OC)cc1", "outcome": "inactive"}, {"smiles": "COc1ccc(C(=O)Nc2cc(Cl)ccc2-c2noc(=O)[nH]2)cc1", "inhibition": "30.1% (active)"}, {"smiles": "CC(C)(C)c1ccc(C(=O)Nc2cc(Br)ccc2C(=O)O)cc1", "inhibition": "26.2% (active)"}, {"smiles": "O=C(Nc1cc(Cl)ccc1C(=O)O)c1ccc(C2CCC2)cc1", "inhibition": "35.4% (active)"}, {"smiles": "O=C(Cn1sc2ccccc2c1=O)Nc1ccccc1Br", "inhibition": "9%"}, {"smiles": "Cc1ccccc1NC(=O)Cn1sc2ccccc2c1=O", "outcome": "inactive"}, {"smiles": "O=c1c2c(Br)cccc2sn1-c1ccccc1", "inhibition": "12.5% (active)"}, {"smiles": "COc1ccc(C(=O)Nc2cc(I)ccc2C(=O)O)cc1", "outcome": "inactive"}, {"smiles": "O=C(Nc1cc(Cl)ccc1C(=O)O)c1ccc2c(c1)CCC2", "inhibition": "12.2% (active)"}, {"smiles": "COc1ccc(N2C(=O)c3ccc(Cl)cc3C2=O)cc1", "outcome": "inactive"}, {"smiles": "CCc1ccc(C(=O)Nc2cc(Cl)ccc2C(=O)O)cc1", "outcome": "inactive"}, {"smiles": "N#Cc1ccc(Oc2ccc3c(c2)B(O)OC3)cc1", "outcome": "inactive"}, {"smiles": "O=C(Nc1cc(Cl)ccc1C(=O)O)c1ccccc1", "outcome": "inactive"}, {"smiles": "O=c1c2cc(C(F)(F)F)ccc2sn1-c1ccccc1", "inhibition": "45.7% (active)"}, {"smiles": "COc1cc(C(=O)Nc2cc(Cl)ccc2C(=O)O)cc(OC)c1OC", "outcome": "inactive"}, {"smiles": "COc1ccc(NC(=O)c2ccc(Cl)cc2C(=O)O)cc1", "outcome": "inactive"}, {"smiles": "COc1ccc(C(=O)Nc2cc(Cl)ccc2O)cc1", "inhibition": "22.2% (active)"}, {"smiles": "O=C(Cn1sc2ccccc2c1=O)Nc1ccc(I)cc1", "inhibition": "36.2% (active)"}, {"smiles": "O=c1s[nH]c2ccccc12", "inhibition": "48.8% (active)"}, {"smiles": "O=C(Cn1sc2ccccc2c1=O)Nc1cccc(C(F)(F)F)c1", "inhibition": "9.3%"}, {"smiles": "CCCCCCCC(=O)Nc1cc(Cl)ccc1C(=O)O", "outcome": "inactive"}, {"smiles": "CC(C)(C)c1ccc(C(=O)Nc2cc(Cl)c(Cl)cc2C(=O)O)cc1", "outcome": "inactive"}, {"smiles": "COc1ccc(C(=O)Nc2cc(C)ccc2C(=O)O)cc1", "outcome": "inactive"}, {"smiles": "O=C(Nc1cc(Cl)ccc1C(=O)O)c1ccc(I)cc1", "inhibition": "22.9% (active)"}, {"smiles": "COC(=O)c1ccc(Cl)cc1NC(=O)c1ccc(OC)cc1", "inhibition": "18.2% (active)"}, {"smiles": "O=C(CCn1sc2ccccc2c1=O)Nc1ccccc1", "outcome": "inactive"}, {"smiles": "COC(=O)c1cc(Cl)ccc1NC(=O)c1ccc(OC)cc1", "outcome": "inactive"}, {"smiles": "COc1ccc(C(=O)Nc2cc(Cl)ccc2C(=O)O)cn1", "outcome": "inactive"}, {"smiles": "COc1ccc(CC(=O)Nc2cc(Cl)ccc2C(=O)O)cc1", "outcome": "inactive"}, {"smiles": "O=c1c2ccc(Br)cc2sn1-c1ccccc1", "inhibition": "33.8% (active)"}, {"smiles": "OB1OCc2cc(C(F)(F)F)ccc21", "outcome": "inactive"}, {"smiles": "O=c1c(Br)csn1-c1ccc(Br)cc1", "inhibition": "32.2% (active)"}, {"smiles": "COc1ccc(C(=O)Nc2cc(Cl)ccc2[N+](=O)[O-])cc1", "outcome": "inactive"}, {"smiles": "CC(C)(C)c1ccc(C(=O)Nc2cc(Cl)ccc2-c2nn[nH]n2)cc1", "inhibition": "28.4% (active)"}, {"smiles": "Cc1cccc(C(=O)Nc2cc(Cl)ccc2C(=O)O)c1", "outcome": "inactive"}]}]}
